According to publication PMC3983694 (Journal of the American Chemical Society, 2013):
“And” between values parts separate entries of the source, which are not always exact repeats. Equal values may be shown once. Read-outs that look alike come from different tables or passages of the source. Marks after values point to notes of the source that are not given here. Each block holds one compound with its values, some of them ahead of it.

Columns and labels:
[1] = Protonation constants by potentiometric or spectrophotometric titration; assay type: physicochemical; settings: aqueous solution, 25°C, 0.1 M KCl; concentration constants based on p[H]
Method in brief: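 The glass electrode was calibrated by titrating 5 mM HCl in 0.1 M KCl with standardized 0.1 M KOH (25°C, Gran's method); constants are on p[H], not activity. Ligand (1 or 5 mM, 0.1 M KCl, 25°C; basic sites pre-protonated with ≥1 equiv HCl where needed) was titrated stepwise with 0.1 M KOH and fitted by non-linear least squares. Values are from three independent titrations as standard deviation of the mean. Adding 0.11 gives mixed-mode constants.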

[2] = Cu; assay type: binding; settings: for pCu = −log [Cu(I)aq]: 10 μM ligand and 1 μM Cu(I), pH 7.0, I = 0.1; for logβ2’ (apparent, 2:1 Cu(I) complex): pH 7.0 (0.1 M KClO4); for logβ2 of the 2:1 Cu(I) complex: recommended cumulative average, aqueous solution 25°C
[3] = Aqueous solubility of neutral ligand; assay type: physicochemical
[4] = cited from earlier work
[5] = Cyclic voltammetry of the ligand-bound Cu; assay type: physicochemical; settings: pH 5.0, 10 mM PIPBS, 0.1 M KClO4, Cu(II/I) complex
Method in brief: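 Cyclic voltammetry was run under argon in 10 mM PIPBS pH 5 with 0.1 M KClO4 electrolyte. Half-wave potentials were referenced to ferrocenium (0.40 vs. SHE) or ferroin.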

[6] = cited from earlier work; remark: listed apart in the source
[7] = Cu; assay type: binding; settings: 1:1 Cu(II) complex, aqueous solution, 25°C, I = 0.1
[8] = 1:1 Cu(II) complex, Damu et al.; cited from earlier work
[9] = spectrophotometric competition titration with MCL-1

logKH1 [1]: 3.80(2)
solubility in aqueous solution [3]: not soluble at millimolar concentrations
SMILES: O=C(O)c1cc(-c2cc(C(=O)O)c3ccccc3n2)nc2ccccc12 [BCA, 2,2′-bicinchoninic acid]
pCu = −log [Cu(I)aq] [2]: 13.5
logβ2 Cu(I) ([2]; competition titration with PEMEA): 17.63±0.05
logβ2’ (apparent, 2:1 Cu(I) complex) [2]: 17.7 ^e
logβ2 of the 2:1 Cu(I) complex [2]: 17.66(3) ^d
logβ2 Cu(I) [2, 9]: 17.67±0.03
protonation constant ([4]; 0.2 M ionic strength): 3.74±0.04

logKH1 [1]: 5.70(2)
E^f vs. SHE (half-wave potential) [5]: 0.626 V and 0.626(1) V
SMILES: Cc1cc(-c2ccc(S(=O)(=O)O)cc2)c2ccc3c(-c4ccc(S(=O)(=O)O)cc4)cc(C)nc3c2n1 [BCS, bathocuproine disulfonate]
pCu = −log [Cu(I)aq] [2]: 16.6
logβ2 Cu(I) ([2]; from half-wave potential and Cu(II) logβ2 via Equation (1)): 20.81±0.08
logβ2’ (apparent, 2:1 Cu(I) complex) [2]: 20.8 ^e
logβ2 of the 2:1 Cu(I) complex [2]: 20.81(2) ^d
logβ2 Cu(I) [2, 9]: 20.80±0.03
protonation constant ([4]; previously reported): 5.7
logβ2 Cu(I) ([6]; previously reported): 19.9

log KCu(II)L [7]: 9.21±0.02
SMILES: OCCN(CCO)Cc1ccccn1 [DHEAMP, N,N-bis(2-hydroxyethyl)-N-(2-pyridylmethyl)amine]
protonation constant ([4]; lit.): 6.92±0.01
logKCu(II)L [8]: 9.2±0.1

SMILES: CCSCCN(CCSCC)CCSCC [TEMEA]
protonation constant ([4]; aqueous solution): 8.32
protonation constant ([4]; extrapolated from data acquired in 80% water-methanol): 7.1

SMILES: CSCCN(CCSC)CCSC [TMMEA, tris(2-methylthioethyl)amine]
protonation constant ([4]; aqueous solution): 8.36

SMILES: C1CSCCCSCCCSCCCSC1 [[16]aneS4]
logKCu(I)L [6]: 12.0

SMILES: CC#N [acetonitrile]
logβ1 Cu(I) ([6]; kinetic method): 2.63
logβ2 Cu(I) ([6]; kinetic method): 4.02
logβ3 Cu(I) ([6]; kinetic method): 4.29
